Screening data from PubChem BioAssay.
NPY Y2 blocker = blocks the human neuropeptide Y Y2 receptor | NPY-Y2 expressing cells, antagonist mode | P49146 | inhibition, % at 2.7 µM | 140,000 tested, 0.99% active | AID 793; in the data active = inhibition above about 17%;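 note: 0% = vehicle with agonist challenge and 100% = reference antagonist with challenge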
NPY-Y1 PAM-ag = potentiates or activates human NPY-Y1 receptor; AID 1304; P25929; activation, % at 3.6 µM; 220,000 tested, 0.37% active; NPY-Y1 expressing cells, potentiator/agonist activation; in the data active = activation above about 33%, passing the limit was not always enough;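 note: cells stimulated with NPY at EC10 then isoproterenol at EC100; 0% = low agonist plus stimulus and 100% = saturating agonist plus stimulus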
Target sequence (P25929 whole entry, looked up): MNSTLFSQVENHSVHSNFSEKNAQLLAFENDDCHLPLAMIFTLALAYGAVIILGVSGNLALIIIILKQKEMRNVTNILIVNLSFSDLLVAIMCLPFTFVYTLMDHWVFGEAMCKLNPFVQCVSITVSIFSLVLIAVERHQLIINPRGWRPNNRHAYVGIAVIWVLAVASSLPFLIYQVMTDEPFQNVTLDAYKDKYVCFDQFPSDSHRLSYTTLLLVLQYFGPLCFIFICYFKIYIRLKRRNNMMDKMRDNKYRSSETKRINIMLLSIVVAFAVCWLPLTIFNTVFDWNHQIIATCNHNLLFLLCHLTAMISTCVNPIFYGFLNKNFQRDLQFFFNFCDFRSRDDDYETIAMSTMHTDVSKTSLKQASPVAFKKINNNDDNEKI
NPY2 pot ag = potentiators or agonists of human neuropeptide Y receptor Y2; P49146; cells expressing NPY-Y2, potentiator/agonist read-out; activation, % at 3.6 µM; 220,000 tested, 0.45% active; in the data active = activation above about 27%;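 note: cells stimulated with NPY near EC25 plus isoproterenol at EC100; 0% = vehicle plus submaximal agonist and 100% = vehicle plus saturating agonist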
NPY-Y1 antag = NPY-Y1 (human) receptor antagonism; AID 1040; HEK293-CNG Y1 cells, membrane potential fluorescence; NPY at EC95, then isoproterenol; P25929; 200,000 tested, 1% active; inhibition, % at 3.6 µM;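 active = inhibition above the campaign mean inhibition of all tested compounds plus 3 SD, cut at about 20% in these data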;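 note: 0% = DMSO wells given NPY plus isoproterenol and 100% = isoproterenol alone without NPY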
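Material: HEK293 cells with Y1 receptor plus CNG channel; times: compound incubation 1 h at room temperature, readout 45 min post-stimulation; signal: fluorescence, membrane potential probe; read-out basis: fluorescence ratio normalized to % inhibition between controls; benchmarks: full-block control isoproterenol-only wells, zero-block control NPY plus isoproterenol wells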
Ins promoter up = MIN6 insulin promoter up-regulation. MIN6 insulin promoter-GFP reporter, high-content imaging; active compounds read high. z-score at 5 µM. 190,000 tested, 0.3% active. AID 1625;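 active = z-score above 3 at 5 µM with at least 500 cells counted in the well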
INS promoter inh = TRM-6 insulin promoter activity inhibition. 130,000 tested, 0.9% active. inhibition, % at 2 µM. TRM-6 cells, insulin promoter-eGFP reporter, imaging; reporter expression induced with tamoxifen;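 active = inhibition above the mean plus 3 SD, with well images judged a real hit on visual review, cut at about 60% in these data, passing the limit was not always enough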
Numbers without * were called inactive; ? = inconclusive; nt = not tested or not shown. Most compounds without a hit are left out; they make up all but 2.5% or so of the library.

SMILES	NPY Y2 blocker	NPY-Y1 PAM-ag	NPY2 pot ag	NPY-Y1 antag	Ins promoter up	INS promoter inh
CC(=O)Oc1ccc(C(c2ccc(OC(C)=O)cc2)c2ccccn2)cc1	108*	-125	-28	102*	nt	-9
O=[N+]([O-])c1ccccc1N/N=C/c1c[nH]c2ccccc12	-14	105*	86*	-18	nt	40
CCOC(=O)N1CCC(NC(=O)c2cc(C(=O)Nc3ccc(OC)c(OC)c3)ccc2CO)CC1	1	2	2	3	3.4*	nt
O=C(CSc1nnc2n(C3CCCC3)c(=O)c3ccccc3n12)N1CCCCCC1	3	92*	86*	-10	-0.19	-121
CC(c1ccccc1)N1CCc2[nH]c(=S)[nH]c(=O)c2C1 (configuration not stated)	nt	20	2	0	-1.4	91*
CCNC(=S)NNC(=O)Nc1ccccc1	2	14	1	-3	-0.72	24
O=C(CN1C(=O)C2C3C=CC(C3)C2C1=O)Nc1cccc(S(=O)(=O)N2CCCC2)c1 (configuration not stated)	3	4	-2	7	0.33	100*
COc1cccc2c(=O)n(CC(=O)N3CCCCC3)ccc12	1	-10	7	3	-0.79	nt
Cc1cc(C)n(S(=O)(=O)c2cc(C(=O)O)c(Cl)cc2Cl)n1	0	-15	3	-2	-0.24	38
COc1cc2c(cc1NC(=O)CN1CCN(S(=O)(=O)c3ccccc3F)CC1)oc1ccccc12	4	10	6	1	3.6*	-37
COc1ccccc1-c1ccc(SCc2ccc(C)cc2)nn1	nt	-25	-22	21*	0.55	20
O=C(NCc1ccco1)c1ccc(C(F)(F)F)cc1	nt	-11	1	2	-0.09	78*
CCn1cc(C2=NC(c3ccccc3)CO2)c2ccccc21 (configuration not stated)	2	-6	7	6	0.1	25
CCCNC(=O)N1CCC(C(=O)c2ccc(Cl)cc2)CC1	0	4	4	-2	3.8*	29
Cc1nc(N/N=C/c2ccc(O)cc2)c2cnn(-c3ccccc3)c2n1	nt	9	26	-13	-2	89*
O=C(NNc1nc(Nc2ccccc2)nc(N2CCOCC2)n1)Nc1ccc(Cl)cc1	nt	16	7	1	0.39	-76
COc1ccc(C(=O)C(CCCCC(CN(C)C)C(=O)c2ccc(OC)cc2)CN(C)C)cc1 (configuration not stated)	22*	-93	-23	21*	-0.35	nt
Cc1[nH]c2ccc(-c3nnc(SCC(=O)N4CCCc5ccccc54)o3)cc2c1C	0	-61	-3	-3	-1.2	nt
CCC(=O)Nc1ccccc1C(=O)OC(c1ccccc1)c1ccccc1	24*	-24	-4	27*	0.26	-7
COc1cc(/C=C2\SC(=O)N(CCNC(=O)c3sc4cc(F)ccc4c3Cl)C2=O)cc(OC)c1OC	nt	23	12	0	-1.1	nt
Cc1ccc(S(=O)(=O)Cn2nnnc2C(C(C)C)N2CCc3ccccc3C2)cc1 (configuration not stated)	3	-15	1	1	-0.64	nt
CCOC(=O)C1CCCN(C(=O)Nc2cccc(Cl)c2)C1 (configuration not stated)	5	-1	6	2	0.25	-30
COP1(=O)C=C[C@H](N(Cc2ccccc2)S(=O)(=O)c2ccccc2[N+](=O)[O-])[C@@H](C)O1 (some centres not stated)	nt	nt	nt	nt	0.46	nt
COc1ccc(N2CCN(c3oc(COc4ccc(Cl)cc4Cl)nc3C#N)CC2)cc1	11	-51	-16	52*	-0.02	-7
Nc1nc(-c2ccc(Cl)cc2)c(N=Nc2ccc(S(=O)(=O)N3CCOCC3)cc2)s1	-6	11	0	5	3.8*	22
SMILES	NPY Y2 blocker	NPY-Y1 PAM-ag	NPY2 pot ag	NPY-Y1 antag	Ins promoter up	INS promoter inh
c1ccc2c(c1)[nH]c1c(N3CCSCC3)ncnc12	6	0	4	7	nt	94*
Cn1c(Oc2ccccc2NCc2cc(Br)ccc2O)cc(=O)n(C)c1=O	0	1	14	-7	-0.69	-10
COc1ccc([N+](=O)[O-])cc1N(CC(O)CN1CCCCC1)S(=O)(=O)c1ccc(C)cc1 (configuration not stated)	nt	21	6	1	0.01	-11
CCCCCCCCCn1c2c(c(=N)c3c1CCC3)CCC2	37*	-132	-36	90*	?	-177
Cc1noc(NS(=O)(=O)c2ccc(NC(=O)Nc3ccc(Cl)c(Cl)c3)cc2)c1C	4	8	12	-2	1	75*
COC(=O)c1ccc(NC(=O)CCN2CCN(Cc3ccccc3)CC2)cc1	3	1	-2	-2	nt	50
